What is called Tmax is the time from dosing to the highest level. By ΔTm is commonly meant the change in melting temperature against a reference sample.

SMILES strings stand for the structures. Calls of active or inactive are those of the source. The rule behind the calls is not given here.

The values below come from ChEMBL document CHEMBL4350961, “Discovery of Pyrrolo[3,2- d]pyrimidin-4-one Derivatives as a New Class of Potent and Cell-Active Inhibitors of P300/CBP-Associated Factor Bromodomain” (J Med Chem, 2019).

The target of series [1] is Bromodomain-containing protein 4 (Homo sapiens) (UniProt O60885). In words: Binding affinity to human partial length BRD4 bromodomain 2 long isoform (K333 to E460 residues) expressed in bacterial expression system at 1 uM by BROMOscan assay. The essentials:
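BROMOscan bromodomain cross-screen run by an outside service, compound at 1 µM against 32 recombinant bromodomains. Binding given as percent of control.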

The target in series [2] is Serine/threonine-protein kinase 24 (Homo sapiens) (UniProt Q9Y6E0). In words: Inhibition of recombinant human MST3 (1 to 304 residues) at 10 uM using ERMRPRKRQGSVRRRV as substrate measured after 40 mins in presence of [gamma33P]ATP by scintillation counting method.
Series [3] is described as follows: Tmax in Sprague-Dawley rat at 10 mg/kg, po administered via gavage by LC-MS/MS analysis. The following applies: in vivo. It counts as ADME, organism-based.
For series [4], the target named is Histone acetyltransferase p300 (Homo sapiens) (UniProt Q09472). Nature of the series: Binding affinity to human N-terminal His-tagged EP300 assessed as change in melting temperature at 10 uM by SYPRO orange dye-based fluorescence assay. Summed up: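 Thermal shift with His-tagged human bromodomain at 2 μM final in 10 mM HEPES pH 7.5, 500 mM NaCl. Compound at 10 μM final with 0.1% DMSO; SYPRO Orange at 1:1000. Equilibrated 3 min at 25 °C, then heated from 25 to 95 °C at 1 °C/min. Melting temperature shift taken from fluorescence; at least duplicate.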

For the next series, the species on record is Mus musculus. In words: Inhibition of recombinant full-length mouse PI3K p110alpha/p65alpha (1 to 571 residues) at 10 uM using phosphatidylinositol-4, 5-bisphosphate as substrate measured after 40 mins by HTRF assay. (In TR-FRET formats the signal depends on donor and acceptor labels being close together.)
The test system of series [5] is eIF-2-alpha kinase GCN2 (Homo sapiens), Q9P2K8 [E556G]. In words: Inhibition of recombinant full-length human GCN2 E556G mutant at 10 uM using RSRSRSRSRSRSRSR as substrate measured after 40 mins in presence of [gamma33P]ATP by scintillation counting method.
The test system of series [6] is Angiopoietin-1 receptor (Homo sapiens), Q02763 [Q939H,Q940H,R849W]. Nature of the series: Inhibition of human Tie2 Q939H/Q940H/R849W mutant (771 to end residues) using EFPIYDFLPAKKK as substrate measured after 40 mins in presence of [gamma33P]ATP by scintillation counting method.
The target in series [7] is cGMP-dependent protein kinase 1 (Homo sapiens) (UniProt Q13976). In words: Inhibition of recombinant full-length human PKG1beta at 10 uM using RRRLSFAEPG as substrate measured after 40 mins in presence of [gamma33P]ATP by scintillation counting method.
In series [8] the target is Ephrin type-A receptor 2 (Homo sapiens) (UniProt P29317). Nature of the series: Inhibition of recombinant human EphA2 (596 to 900 residues) at 10 uM using poly(Glu, Tyr) 4:1 as substrate measured after 40 mins in presence of [gamma33P]ATP by scintillation counting method.
Series [9] concerns the target Tyrosine-protein kinase Lyn (Mus musculus) (UniProt P25911). In words: Inhibition of mouse Lyn at 10 uM.
The target of series [10] is Serine/threonine-protein kinase Nek2 (Homo sapiens) (UniProt P51955). In words: Inhibition of recombinant full-length human NEK2 at 10 uM using myelin basic protein as substrate measured after 40 mins in presence of [gamma33P]ATP by scintillation counting method.
For series [11], the target named is Mitogen-activated protein kinase kinase kinase 10 (Homo sapiens) (UniProt Q02779). In words: Inhibition of recombinant human MLK2 (1 to 449 residues) at 10 uM using myelin basic protein as substrate measured after 40 mins in presence of [gamma33P]ATP by scintillation counting method.
The target of series [12] is Receptor-type tyrosine-protein kinase FLT3 (Homo sapiens) (UniProt P36888). In words: Inhibition of recombinant human Flt3 (564 to end residues) at 10 uM using EAIYAAPFAKKK as substrate measured after 40 mins in presence of [gamma33P]ATP by scintillation counting method.
For series [13], the target named is Homeodomain-interacting protein kinase 4 (Homo sapiens) (UniProt Q8NE63). In words: Inhibition of recombinant full-length human HIPK4 at 10 uM using RRRFRPASPLRGPPK as substrate measured after 40 mins in presence of [gamma33P]ATP by scintillation counting method.
Series [14] deals with Mitogen-activated protein kinase kinase kinase 3 (Homo sapiens) (UniProt Q99759). In words: Inhibition of recombinant full-length human MEKK3 at 10 uM using myelin basic protein as substrate measured after 40 mins in presence of [gamma33P]ATP by scintillation counting method.
In series [15] the target is Tyrosine-protein kinase Srms (Homo sapiens) (UniProt Q9H3Y6). Nature of the series: Inhibition of human SRMS at 10 uM by radiometric method. Summed up:
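Kinase panel of 422 kinases screened by Eurofins KinaseProfiler at a single test-compound concentration of 10 µM.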

Series [16] has as its system Receptor tyrosine-protein kinase erbB-2 (Homo sapiens), P04626 [G778D]. In words: Inhibition of recombinant human ErbB2 G778D mutant (676 to end residues) at 10 uM using poly (Glu, Tyr) 4:1 as substrate measured after 40 mins in presence of [gamma33P]ATP by scintillation counting method.
The subject of series [17] is RAC-gamma serine/threonine-protein kinase (Homo sapiens), Q9Y243 [S472D]. In words: Inhibition of recombinant full-length human PKBgamma S472D mutant (117 to end residues) at 10 uM using GRPRTSSFAEGKK as substrate measured after 40 mins in presence of [gamma33P]ATP by scintillation counting method.
Series [18] deals with Tau-tubulin kinase 2 (Homo sapiens) (UniProt Q6IQ55). In words: Inhibition of human TTBK2 (1 to 331 residues) using Casein as substrate measured after 40 mins in presence of [gamma33P]ATP by scintillation counting method.
Series [19] addresses MAP/microtubule affinity-regulating kinase 4 (Homo sapiens) (UniProt Q96L34). In words: Inhibition of recombinant full-length human MARK4 at 10 uM using KKKVSRSGLYRSPSMPENLNRPR as substrate measured after 40 mins in presence of [gamma33P]ATP by scintillation counting method.
The target in series [20] is Serine/threonine-protein kinase WNK1 (Homo sapiens) (UniProt Q9H4A3). In words: Inhibition of human WNK1 (1 to 491 residues) using myelin basic protein as substrate measured after 120 mins in presence of [gamma33P]ATP by scintillation counting method.
Series [21] relates to Serine/threonine-protein kinase Nek4 (Homo sapiens), P51957 [P225A]. In words: Inhibition of recombinant full-length human NEK4 P225A mutant at 10 uM using myelin basic protein as substrate measured after 40 mins in presence of [gamma33P]ATP by scintillation counting method.
Series [22] concerns the target 3-phosphoinositide-dependent protein kinase 1 (Homo sapiens) (UniProt O15530). In words: Inhibition of recombinant human PDK1 (52 to end residues) at 10 uM using PDKtide as substrate measured after 40 mins in presence of [gamma33P]ATP by scintillation counting method.

cGMP-dependent protein kinase 1 (Homo sapiens), sequence (Q13976 whole entry, the tested form may be a part): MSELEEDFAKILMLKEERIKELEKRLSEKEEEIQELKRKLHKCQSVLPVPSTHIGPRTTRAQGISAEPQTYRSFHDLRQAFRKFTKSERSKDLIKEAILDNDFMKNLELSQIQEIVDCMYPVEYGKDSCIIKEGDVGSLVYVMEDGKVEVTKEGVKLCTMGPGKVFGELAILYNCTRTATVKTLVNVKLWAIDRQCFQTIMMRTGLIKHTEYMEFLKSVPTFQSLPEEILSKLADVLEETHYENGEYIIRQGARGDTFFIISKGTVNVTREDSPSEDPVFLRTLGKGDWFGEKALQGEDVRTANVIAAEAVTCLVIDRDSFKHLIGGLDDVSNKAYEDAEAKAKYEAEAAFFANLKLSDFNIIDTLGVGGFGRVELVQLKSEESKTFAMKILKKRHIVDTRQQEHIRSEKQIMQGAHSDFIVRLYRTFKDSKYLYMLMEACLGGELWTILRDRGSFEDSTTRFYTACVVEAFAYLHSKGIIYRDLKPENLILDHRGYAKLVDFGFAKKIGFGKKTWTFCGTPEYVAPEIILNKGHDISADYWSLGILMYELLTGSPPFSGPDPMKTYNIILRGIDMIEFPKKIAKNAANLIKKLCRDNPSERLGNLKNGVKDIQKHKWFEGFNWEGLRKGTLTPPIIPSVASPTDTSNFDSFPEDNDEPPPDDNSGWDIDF
Serine/threonine-protein kinase Nek2 (Homo sapiens), sequence (P51955 whole entry, the tested form may be a part): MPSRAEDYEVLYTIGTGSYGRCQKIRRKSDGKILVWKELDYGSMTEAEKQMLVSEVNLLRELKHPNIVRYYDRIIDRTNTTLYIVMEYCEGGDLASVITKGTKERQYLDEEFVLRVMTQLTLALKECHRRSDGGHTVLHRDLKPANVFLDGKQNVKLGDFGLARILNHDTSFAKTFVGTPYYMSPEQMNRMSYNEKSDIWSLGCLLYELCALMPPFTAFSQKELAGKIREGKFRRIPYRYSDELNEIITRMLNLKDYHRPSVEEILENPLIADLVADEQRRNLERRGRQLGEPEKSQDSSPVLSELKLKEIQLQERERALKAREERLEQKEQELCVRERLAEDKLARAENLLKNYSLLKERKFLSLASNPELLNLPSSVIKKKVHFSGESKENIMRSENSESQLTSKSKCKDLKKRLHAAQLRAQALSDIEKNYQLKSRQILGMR
Histone acetyltransferase p300 (Homo sapiens), sequence (Q09472 whole entry): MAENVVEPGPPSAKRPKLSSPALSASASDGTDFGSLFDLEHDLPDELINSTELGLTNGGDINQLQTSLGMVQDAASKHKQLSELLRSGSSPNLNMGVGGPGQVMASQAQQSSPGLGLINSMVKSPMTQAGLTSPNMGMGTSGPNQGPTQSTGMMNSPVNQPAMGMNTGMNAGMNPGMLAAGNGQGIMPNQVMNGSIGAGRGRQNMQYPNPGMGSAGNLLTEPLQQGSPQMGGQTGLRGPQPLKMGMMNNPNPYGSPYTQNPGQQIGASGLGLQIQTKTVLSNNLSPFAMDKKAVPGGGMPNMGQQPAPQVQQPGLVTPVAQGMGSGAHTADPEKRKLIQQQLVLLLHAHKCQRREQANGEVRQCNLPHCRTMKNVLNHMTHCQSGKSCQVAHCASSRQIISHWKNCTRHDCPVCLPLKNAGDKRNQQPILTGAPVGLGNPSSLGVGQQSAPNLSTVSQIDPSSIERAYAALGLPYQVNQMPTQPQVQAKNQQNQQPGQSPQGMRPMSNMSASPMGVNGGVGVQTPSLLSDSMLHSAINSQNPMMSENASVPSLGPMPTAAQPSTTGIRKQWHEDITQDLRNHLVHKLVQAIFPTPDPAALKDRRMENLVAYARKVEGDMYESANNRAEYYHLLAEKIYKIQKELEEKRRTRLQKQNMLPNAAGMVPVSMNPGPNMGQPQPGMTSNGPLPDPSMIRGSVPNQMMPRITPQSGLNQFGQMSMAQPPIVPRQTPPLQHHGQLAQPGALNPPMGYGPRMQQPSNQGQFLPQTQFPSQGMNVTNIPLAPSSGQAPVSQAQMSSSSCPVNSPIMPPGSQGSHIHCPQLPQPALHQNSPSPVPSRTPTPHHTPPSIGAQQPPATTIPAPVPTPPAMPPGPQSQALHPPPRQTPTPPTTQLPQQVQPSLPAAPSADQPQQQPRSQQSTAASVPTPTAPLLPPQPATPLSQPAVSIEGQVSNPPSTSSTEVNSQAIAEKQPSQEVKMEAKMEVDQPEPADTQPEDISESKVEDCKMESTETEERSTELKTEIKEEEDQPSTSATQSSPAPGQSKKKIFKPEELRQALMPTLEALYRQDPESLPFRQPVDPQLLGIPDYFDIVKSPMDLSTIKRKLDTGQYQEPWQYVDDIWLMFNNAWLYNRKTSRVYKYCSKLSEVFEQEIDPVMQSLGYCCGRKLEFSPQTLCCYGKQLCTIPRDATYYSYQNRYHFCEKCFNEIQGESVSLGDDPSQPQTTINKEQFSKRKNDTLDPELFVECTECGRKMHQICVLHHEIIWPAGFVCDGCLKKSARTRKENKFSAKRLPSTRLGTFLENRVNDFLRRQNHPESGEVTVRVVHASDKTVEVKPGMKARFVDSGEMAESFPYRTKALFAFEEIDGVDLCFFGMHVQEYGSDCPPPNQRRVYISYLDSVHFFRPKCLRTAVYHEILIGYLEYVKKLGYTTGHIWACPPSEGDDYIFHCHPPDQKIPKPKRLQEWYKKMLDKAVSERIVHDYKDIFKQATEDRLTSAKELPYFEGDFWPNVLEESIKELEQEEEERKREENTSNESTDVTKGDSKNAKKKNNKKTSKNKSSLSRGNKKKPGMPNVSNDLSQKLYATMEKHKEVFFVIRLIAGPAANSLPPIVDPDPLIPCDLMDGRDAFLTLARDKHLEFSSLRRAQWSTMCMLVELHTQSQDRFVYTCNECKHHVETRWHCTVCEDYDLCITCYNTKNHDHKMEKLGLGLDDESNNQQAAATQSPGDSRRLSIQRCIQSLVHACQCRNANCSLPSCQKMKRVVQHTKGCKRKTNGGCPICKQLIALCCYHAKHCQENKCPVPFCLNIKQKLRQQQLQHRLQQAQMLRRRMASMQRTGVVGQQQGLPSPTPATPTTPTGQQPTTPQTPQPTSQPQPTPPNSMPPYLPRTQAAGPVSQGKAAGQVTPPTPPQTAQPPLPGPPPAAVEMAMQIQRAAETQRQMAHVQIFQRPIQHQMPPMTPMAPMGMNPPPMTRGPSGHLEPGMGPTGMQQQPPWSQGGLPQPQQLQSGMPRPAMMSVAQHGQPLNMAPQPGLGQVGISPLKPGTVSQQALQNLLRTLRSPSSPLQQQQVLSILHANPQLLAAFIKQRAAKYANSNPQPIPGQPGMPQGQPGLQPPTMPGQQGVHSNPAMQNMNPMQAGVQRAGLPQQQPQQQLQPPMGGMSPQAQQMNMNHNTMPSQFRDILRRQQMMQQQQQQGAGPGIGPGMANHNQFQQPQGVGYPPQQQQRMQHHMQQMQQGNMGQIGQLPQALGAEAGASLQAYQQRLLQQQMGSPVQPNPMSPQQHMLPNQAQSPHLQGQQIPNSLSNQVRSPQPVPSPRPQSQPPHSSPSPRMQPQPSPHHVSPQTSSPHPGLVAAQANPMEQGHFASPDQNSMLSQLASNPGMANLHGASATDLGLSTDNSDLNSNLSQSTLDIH
Receptor tyrosine-protein kinase erbB-2 (Homo sapiens), P04626 [G778D], sequence (P04626 whole entry G778D): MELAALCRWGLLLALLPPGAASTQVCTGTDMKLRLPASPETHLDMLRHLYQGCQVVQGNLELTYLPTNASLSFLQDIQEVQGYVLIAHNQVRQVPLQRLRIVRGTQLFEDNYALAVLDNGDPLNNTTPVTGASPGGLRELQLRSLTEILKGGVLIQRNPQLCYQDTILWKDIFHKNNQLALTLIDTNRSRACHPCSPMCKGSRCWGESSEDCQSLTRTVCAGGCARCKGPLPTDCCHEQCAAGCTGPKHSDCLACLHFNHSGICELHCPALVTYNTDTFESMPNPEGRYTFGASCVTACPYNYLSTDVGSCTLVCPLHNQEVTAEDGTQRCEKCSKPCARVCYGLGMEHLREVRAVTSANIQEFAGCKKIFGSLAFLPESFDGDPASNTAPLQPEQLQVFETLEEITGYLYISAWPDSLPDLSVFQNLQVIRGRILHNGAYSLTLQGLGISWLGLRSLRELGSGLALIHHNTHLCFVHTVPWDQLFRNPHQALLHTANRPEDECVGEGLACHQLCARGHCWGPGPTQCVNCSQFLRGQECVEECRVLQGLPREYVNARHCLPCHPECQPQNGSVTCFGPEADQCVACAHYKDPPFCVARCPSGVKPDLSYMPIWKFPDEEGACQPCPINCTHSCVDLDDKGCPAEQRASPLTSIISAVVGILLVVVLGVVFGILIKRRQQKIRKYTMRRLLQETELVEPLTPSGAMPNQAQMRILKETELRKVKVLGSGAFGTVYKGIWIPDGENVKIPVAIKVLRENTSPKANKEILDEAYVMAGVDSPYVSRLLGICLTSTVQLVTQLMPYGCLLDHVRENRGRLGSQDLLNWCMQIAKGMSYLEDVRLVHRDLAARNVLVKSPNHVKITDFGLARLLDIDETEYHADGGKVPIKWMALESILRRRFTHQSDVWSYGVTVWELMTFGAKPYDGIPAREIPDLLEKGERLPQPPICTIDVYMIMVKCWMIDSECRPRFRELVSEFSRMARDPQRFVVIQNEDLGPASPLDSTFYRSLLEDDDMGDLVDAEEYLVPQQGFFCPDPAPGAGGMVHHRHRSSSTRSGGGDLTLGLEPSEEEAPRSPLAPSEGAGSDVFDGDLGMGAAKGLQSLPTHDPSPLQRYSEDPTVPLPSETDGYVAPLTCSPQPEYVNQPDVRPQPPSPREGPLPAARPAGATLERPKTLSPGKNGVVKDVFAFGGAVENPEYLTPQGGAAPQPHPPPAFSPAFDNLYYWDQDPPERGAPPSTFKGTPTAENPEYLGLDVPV

For `CN1C[C@H](Nc2nc3cc[nH]c3c(=O)n2C)C[C@H](c2ccc3c(c2)OCCO3)C1`, the outcome in [1] was inactive. The inhibition entry (in [2]; in the series filed under Mus musculus; in series [5]; in series [6]; in [7]; in series [8]) was “inactive” throughout. In addition, the inhibition entry in series [9], in series [10], in series [11], in series [12], in [13] and in [14] was “inactive” throughout. Also, the inhibition entry in series [15], in [16], in [17], in series [18], in [19] and in series [20] was “inactive” each time. Also, the inhibition entry in series [21] and in series [22] was “inactive” in each case. The Tmax in [3] stood at 40.2 min. Besides, the ΔTm in series [4] was found to be 0.1 °C.
